Here are results for 29 molecules from ChEMBL document CHEMBL4699431, “Design and synthesis of substituted (1-(benzyl)-1H-1,2,3-triazol-4-yl)(piperazin-1-yl)methanone conjugates: study on their apoptosis inducing ability and tubulin polymerization inhibition” (RSC Med Chem, 2020).

Common to all, as to format: functional, cell-based
For one assay, the system named is BT-474. The assay can be described thus: Cytotoxicity against human BT-474 cells assessed as reduction in cell viability incubated for 48 hrs by MTT assay. The settings on record: BT-474, 48 h. The method, boiled down: (§1)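 Cells plated at 3000-4500 per well and treated after 24 h. DMSO stocks (20 mM) were diluted in medium to final DMSO <0.1%, twofold series […], 48 h. MTT (0.5 mg/mL) was added for 4 h, formazan dissolved in DMSO, absorbance read at 570 nm.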
For orientation: Tetrazolium dyes change colour on reduction, which living cells bring about.

The next assay has as its system HeLa. The assay can be described thus: Cytotoxicity against human HeLa cells assessed as reduction in cell viability incubated for 48 hrs by MTT assay. Summed up: as §1
For the next assay, the system named is MCF7. The assay can be described thus: Cytotoxicity against human MCF-7 cells assessed as reduction in cell viability incubated for 48 hrs by MTT assay. As to conditions: MCF7, 48 h. Summed up: as §1
Another assay concerns NCI-H460. The assay can be described thus: Cytotoxicity against human NCI-H460 cells assessed as reduction in cell viability incubated for 48 hrs by MTT assay. As to conditions: NCI-H460, 48 h. Summed up:
as §1

The subject of a further assay is HaCaT. The assay can be described thus: Cytotoxicity against human HaCaT cells assessed as reduction in cell viability incubated for 48 hrs by MTT assay. The method, boiled down:
as §1

As usually defined, the IC50 is the concentration at which inhibition is half-maximal. Consider `COc1ccc(S(=O)(=O)N2CCN(C(=O)c3cn(Cc4ccc(F)cc4)nn3)CC2)cc1`, for which the IC50 in the assay on BT-474, in the assay on HeLa, in the assay with MCF7, in the assay on NCI-H460 and in the assay with HaCaT was over 30 µM each time.
As to `O=C(c1cn(Cc2ccc(I)cc2)nn1)N1CCN(S(=O)(=O)c2ccc(Br)cc2)CC1`, the IC50 was found to be 2.33 µM with BT-474; 6.52 µM with HeLa; 2.73 µM in the assay on MCF7; 3.55 µM with NCI-H460; 2.48 µM in the assay with HaCaT.
On the same counts, the results for `COc1ccc(S(=O)(=O)N2CCN(C(=O)c3cn(Cc4ccc(I)cc4)nn3)CC2)cc1` are over 30 µM, over 30 µM, over 30 µM, over 30 µM and over 30 µM.
On the same counts, the results for `COc1ccc(S(=O)(=O)N2CCN(C(=O)c3cn(Cc4cccc(OC)c4)nn3)CC2)cc1` are over 30 µM, over 30 µM, over 30 µM, over 30 µM and over 30 µM.
Consider `O=C(c1cn(Cc2ccccc2)nn1)N1CCN(S(=O)(=O)c2ccc(Cl)cc2)CC1`, for which the half-maximal inhibitory concentration (IC50) in the assay with BT-474, with HeLa, with MCF7, in the assay on NCI-H460 and with HaCaT was over 30 µM each time.
As to `O=C(c1cn(Cc2ccccc2)nn1)N1CCN(S(=O)(=O)c2ccccc2)CC1`, the IC50 in the assay on BT-474, in the assay on HeLa, in the assay with MCF7, in the assay with NCI-H460 and in the assay with HaCaT was over 30 µM in each case.
For the molecule `O=C(c1cn(Cc2ccc(F)cc2)nn1)N1CCN(S(=O)(=O)c2ccccc2)CC1`, the IC50 with BT-474, in the assay on HeLa, in the assay on MCF7, in the assay with NCI-H460 and in the assay with HaCaT was over 30 µM each time.
Regarding `Cc1ccc(S(=O)(=O)N2CCN(C(=O)c3cn(Cc4ccccc4)nn3)CC2)cc1`, the IC50 in the assay with BT-474, in the assay with HeLa, in the assay on MCF7, in the assay on NCI-H460 and in the assay with HaCaT was over 30 µM throughout.
As to `O=C(c1cn(Cc2cccc(Oc3ccccc3)c2)nn1)N1CCN(S(=O)(=O)c2ccc(Cl)cc2)CC1`, the IC50 with BT-474 is 1.96 µM; with HeLa, 8.61 µM; in the assay with MCF7 it was 4.41 µM; in the assay on NCI-H460, 5.68 µM; in the assay on HaCaT it was 2.96 µM.
Taken in the same sequence, the figures for `O=C(c1cn(Cc2ccc(F)cc2)nn1)N1CCN(S(=O)(=O)c2ccc(Br)cc2)CC1` were over 30 µM, over 30 µM, over 30 µM, over 30 µM and over 30 µM.
On to `COC(=O)Nc1nc2cc(C(=O)c3cccs3)ccc2[nH]1` [NOCODAZOLE], for which the IC50 in the assay on BT-474 amounted to 0.87 µM; with MCF7 it was 1.76 µM; with NCI-H460 it was 2.29 µM; with HaCaT it was 1.19 µM.
For the molecule `COc1cccc(Cn2cc(C(=O)N3CCN(S(=O)(=O)c4ccc(Cl)cc4)CC3)nn2)c1`, the IC50 in the assay with BT-474, in the assay on HeLa, with MCF7, in the assay on NCI-H460 and with HaCaT was over 30 µM in each case.
As for `COc1ccc(S(=O)(=O)N2CCN(C(=O)c3cn(Cc4ccccc4)nn3)CC2)cc1`, the IC50 in the assay with BT-474, with HeLa, in the assay with MCF7, with NCI-H460 and with HaCaT was over 30 µM throughout.
In the case of `O=C(c1cn(Cc2ccc(I)cc2)nn1)N1CCN(S(=O)(=O)c2ccc(Cl)cc2)CC1`, the half-maximal inhibitory concentration (IC50) came out at 4.96 µM with BT-474; 5.74 µM in the assay with HeLa; 1.34 µM with MCF7; 2.25 µM with NCI-H460; 2.22 µM with HaCaT.
As for `O=C(c1cn(Cc2cccc(Oc3ccccc3)c2)nn1)N1CCN(S(=O)(=O)c2ccccc2)CC1`, the IC50 in the assay with BT-474, in the assay with HeLa, in the assay on MCF7, in the assay on NCI-H460 and with HaCaT was over 30 µM throughout.
In the case of `COc1cccc(Cn2cc(C(=O)N3CCN(S(=O)(=O)c4ccccc4)CC3)nn2)c1`, the IC50 in the assay with BT-474, in the assay with HeLa, in the assay with MCF7, with NCI-H460 and in the assay with HaCaT was over 30 µM throughout.
Consider `CC(C)(C)c1ccc(S(=O)(=O)N2CCN(C(=O)c3cn(Cc4cccc(Oc5ccccc5)c4)nn3)CC2)cc1`, for which the IC50 in the assay on BT-474 turned out to be 3.89 µM; in the assay on HeLa, 3.7 µM; in the assay with MCF7, 3.28 µM; in the assay on NCI-H460, 5.05 µM; in the assay with HaCaT, 4.34 µM.
On the same counts, the results for `O=C(c1cn(Cc2ccccc2)nn1)N1CCN(S(=O)(=O)c2ccc(Br)cc2)CC1` are over 30 µM, over 30 µM, over 30 µM, over 30 µM and over 30 µM.
On the same counts, the results for `CC(C)(C)c1ccc(S(=O)(=O)N2CCN(C(=O)c3cn(Cc4ccc(F)cc4)nn3)CC2)cc1` are over 30 µM, over 30 µM, over 30 µM, over 30 µM and over 30 µM.
Take `Cc1ccc(S(=O)(=O)N2CCN(C(=O)c3cn(Cc4cccc(Oc5ccccc5)c4)nn3)CC2)cc1`: the IC50 in the assay with BT-474, with HeLa, in the assay with MCF7, with NCI-H460 and with HaCaT was over 30 µM each time.
For the molecule `COc1cccc(Cn2cc(C(=O)N3CCN(S(=O)(=O)c4ccc(Br)cc4)CC3)nn2)c1`, the IC50 in the assay with BT-474, in the assay on HeLa, in the assay with MCF7, in the assay on NCI-H460 and with HaCaT was over 30 µM throughout.
Consider `COc1cccc(Cn2cc(C(=O)N3CCN(S(=O)(=O)c4ccc(C(C)(C)C)cc4)CC3)nn2)c1`, for which the IC50 in the assay on BT-474, in the assay with HeLa, in the assay with MCF7, with NCI-H460 and in the assay with HaCaT was over 30 µM each time.
`O=C(c1cn(Cc2ccc(I)cc2)nn1)N1CCN(S(=O)(=O)c2ccccc2)CC1`: the IC50 in the assay with BT-474, in the assay with HeLa, in the assay on MCF7, with NCI-H460 and in the assay on HaCaT was over 30 µM throughout.
Turning to `COc1ccc(S(=O)(=O)N2CCN(C(=O)c3cn(Cc4cccc(Oc5ccccc5)c4)nn3)CC2)cc1`, the IC50 in the assay with BT-474 came to 5.13 µM; in the assay on HeLa, 3.72 µM; in the assay on MCF7 it was 2.2 µM; in the assay with NCI-H460 it was 8.2 µM; in the assay with HaCaT it was 2.59 µM.
On the same counts, the results for `CC(C)(C)c1ccc(S(=O)(=O)N2CCN(C(=O)c3cn(Cc4ccccc4)nn3)CC2)cc1` are over 30 µM, over 30 µM, over 30 µM, over 30 µM and over 30 µM.
On the same counts, the results for `O=C(c1cn(Cc2ccc(F)cc2)nn1)N1CCN(S(=O)(=O)c2ccc(Cl)cc2)CC1` are over 30 µM, over 30 µM, over 30 µM, over 30 µM and over 30 µM.
On the same counts, the results for `Cc1ccc(S(=O)(=O)N2CCN(C(=O)c3cn(Cc4ccc(I)cc4)nn3)CC2)cc1` are over 30 µM, over 30 µM, over 30 µM, over 30 µM and over 30 µM.
For the molecule `CC(C)(C)c1ccc(S(=O)(=O)N2CCN(C(=O)c3cn(Cc4ccc(I)cc4)nn3)CC2)cc1`, the IC50 in the assay on BT-474 stood at 1.21 µM; in the assay with HeLa, 3.58 µM; in the assay on MCF7, 3.06 µM; with NCI-H460, 1.42 µM; with HaCaT, 2.06 µM.
On the same counts, the results for `Cc1ccc(S(=O)(=O)N2CCN(C(=O)c3cn(Cc4ccc(F)cc4)nn3)CC2)cc1` are over 30 µM, over 30 µM, over 30 µM, over 30 µM and over 30 µM.
